pIC50, pKi: −log10 of the molar value. Active and inactive are the calls of the source. No cut-off for these calls is given here.
Experiments:
Raji [1] = test: Potentiation of daunomycin-induced cytotoxicity against human Raji cells assessed as combination index at 40 uM after 24 hrs by Trypan blue exclusion method relative to control; type: functional
Method in brief: (§1)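 Each chemotherapeutic agent was first titrated on Raji cells to its lowest dose giving a statistically significant viability effect at 24 h. That dose was then combined with a fixed concentration of the test agent, and a combination index was calculated, where 0.8–1.2 indicates additivity. Experiments were repeated twice.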

[2] = molecular target: T1, L-lactate dehydrogenase A chain (Homo sapiens, UniProt P00338); test: Inhibition of lactate dehydrogenase-A in human Raji cells assessed as reduction of intracellular lactate level at 40 uM after 3 hrs; type: cell-based
[3] = molecular target: T1, L-lactate dehydrogenase A chain; test: Inhibition of lactate dehydrogenase-A in human Raji cells assessed as NADH level per 10^6 cells at 40 uM after 18 hrs (reference value: 24 pmol); type: cell-based
Method in brief: (§2)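 Intracellular NAD+ and NADH were measured in Raji cells after 18 h exposure to assess the redox balance. The shift was evaluated against untreated cells with statistical testing.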

Raji [4] = test: Induction of apoptosis in human Raji cells assessed as increase of BAX protein expression at 40 uM after 18 hrs by Western blotting relative to control; type: functional
Method in brief: (§3)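 After 18 h exposure, Raji cell lysates were analysed by Western blot for the mitochondrial apoptosis regulators BAX and BCL2. The fold change was expressed versus untreated control.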

Raji [5] = test: Cell cycle arrest in human Raji cells assessed as accumulation at S phase at 40 uM after 18 hrs using propidium iodide staining by flow cytometry; type: functional, cell-based; settings: in the assay text read “accumulation at G2/M phase” for “accumulation at S phase”
Method in brief: (§4)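 Raji cells were exposed for 18 h, then stained with propidium iodide. Cell cycle phase distribution (S, G2/M fractions) was measured by flow cytometry and tested for statistical significance against untreated cells.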

Raji [6] = test: Potentiation of cisplatin-induced cytotoxicity against human Raji cells assessed as combination index at 40 uM after 24 hrs by Trypan blue exclusion method relative to control; type: functional; method in brief: as §1
[7] = molecular target: T1, L-lactate dehydrogenase A chain; test: Inhibition of human liver purified lactate dehydrogenase-A using pyruvate as substrate assessed as NADH oxidation for 3 mins by fluorimetric method
Method in brief: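 Purified human LDH-A was run in a fluorimetric assay. Values were obtained from triplicate points and given as mean ± standard deviation.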

Raji [8] = test: Induction of apoptosis in human Raji cells assessed as increase of BCL2 protein expression at 40 uM after 18 hrs by Western blotting; type: functional, cell-based; method in brief: as §3
Raji [9] = test: Potentiation of etoposide-induced cytotoxicity against human Raji cells assessed as combination index at 40 uM after 24 hrs by Trypan blue exclusion method relative to control; type: functional; method in brief: as §1
[10] = molecular target: T1, L-lactate dehydrogenase A chain; test: Inhibition of lactate dehydrogenase-A in human Raji cells assessed as NAD level per 10^6 cells at 40 uM after 18 hrs (reference value: 365 pmol); type: cell-based; method in brief: as §2
[11] = molecular target: T1, L-lactate dehydrogenase A chain; test: Inhibition of human liver purified lactate dehydrogenase-A using pyruvate as substrate assessed as disappearance of NADH fluorescence
Method in brief: (§5)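 Purified human LDH-A enzymatic assays were run. Inhibition constants (Ki) were calculated separately versus pyruvate and versus NADH as the varied substrate.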

[12] = molecular target: T1, L-lactate dehydrogenase A chain; test: Inhibition of human liver purified lactate dehydrogenase-A using NADH as substrate assessed as disappearance of NADH fluorescence; method in brief: as §5
Raji [13] = test: Potentiation of sunitinib-induced cytotoxicity against human Raji cells assessed as combination index at 40 uM after 24 hrs by Trypan blue exclusion method relative to control; type: functional; method in brief: as §1
[14] = Cytotoxicity against lymphocytes (unknown origin) assessed as cell viability at 200 uM after 24 hrs by Trypan blue exclusion method; type: cell-based; settings: lymphocyte
Method in brief: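 Viability of normal lymphocytes after treatment was compared with Raji cultures across a concentration range up to 200. Significance was assessed by ANOVA.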

[15] = molecular target: T1, L-lactate dehydrogenase A chain; test: Inhibition of lactate dehydrogenase-A in human Raji cells assessed as reduction of NAD+ regeneration at 40 uM; type: cell-based; method in brief: as §2
Raji [16] = test: Antiproliferative activity against human Raji cells at 40 uM after 24 hrs by Trypan blue exclusion method; type: functional
[17] = molecular target: T1, L-lactate dehydrogenase A chain; test: Inhibition of lactate dehydrogenase-A in human Raji cells assessed as reduction of intracellular lactate level after 3 hrs; type: cell-based
Method in brief: (§6)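 Raji Burkitt's lymphoma cells (MYC-overexpressing) were used for lactic acid production and cell proliferation. All points were run in triplicate and reported as mean ± standard deviation.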

Raji [18] = test: Antiproliferative activity against human Raji cells after 24 hrs by Trypan blue exclusion method; type: functional, cell-based; method in brief: as §6
Raji [19] = test: Cell cycle arrest in human Raji cells assessed as accumulation at G2/M phase at 40 uM after 18 hrs using propidium iodide staining by flow cytometry; type: functional, cell-based; method in brief: as §4

What does the source list for `COc1cc(C(=O)N/N=C/c2ccc(-c3cccc(C(=O)O)c3)o2)cc(OC)c1OC`?
CI (Raji [1]): 0.88; inhibition [2]: 50%; Activity [3]: 26 pmol; fold change (FC) (Raji [4]): 6.7; Activity (Raji [5]): Active; CI (Raji [6]): 1; pIC50 [7]: 4.43; Activity (Raji [8]): inactive; CI (Raji [9]): 0.86; Activity [10]: 351 pmol; pKi [11]: 4.41; pKi [12]: 4.33; CI (Raji [13]): 1.08; Activity [14]: Non-toxic; inhibition [15]: Active; inhibition at 40 µM (Raji [16]): 50%; pIC50 [17]: 4.38; pIC50 (Raji [18]): 4.42; Activity (Raji [19]): Active

With `N#CCC(=O)N/N=C/c1ccc(-c2ccc(C(=O)O)cc2)o1` as the molecule, how does the pIC50 [7] read?
Its pIC50 is 4.43.

And the pIC50 [17]?
The pIC50 was < 3.70.

With `O=C(O)c1cccc(-c2ccc(/C=N/NC(=O)c3ccc4[nH]ncc4c3)o2)c1` as the molecule, how does the pIC50 [7] read?
Its pIC50 is 4.39.

What about the pIC50 [17] of the same molecule?
Its pIC50 is < 3.70.

What about the pIC50 (Raji [18]) of the same molecule?
Its pIC50 is 4.35.

With `O=C(O)c1cccc(-c2ccc(/C=N/NC(=O)c3cccc(CO)c3)o2)c1` as the molecule, how does the pIC50 [7] read?
The pIC50 was 4.34.

And the pIC50 [17]?
Its pIC50 is < 3.70.

And the pIC50 (Raji [18])?
Its pIC50 is < 3.70.

With `O=C(O)c1cccc(-c2ccc(/C=N/NC(=O)c3ccc4[nH]ccc4c3)o2)c1` as the molecule, how does the pIC50 [7] read?
Its pIC50 is 4.42.

What about the pIC50 [17] of the same molecule?
Its pIC50 is 4.00.

What about the pIC50 (Raji [18]) of the same molecule?
The pIC50 was 3.94.

With `COc1cc(C(=O)N/N=C/c2ccc(-c3cccc(C(=O)O)c3)s2)cc(OC)c1OC` as the molecule, how does the pIC50 [7] read?
The pIC50 was 4.39.

And the pIC50 [17]?
Its pIC50 is 3.98.

And the pIC50 (Raji [18])?
Its pIC50 is 4.02.

With `COc1cc(C(=O)N/N=C/c2cccc(-c3cccc(C(=O)O)c3)n2)cc(OC)c1OC` as the molecule, how does the pIC50 [7] read?
Its pIC50 is < 3.70.

With `COc1cc(C(=O)N/N=C/c2ccc(-c3ccc(C(=O)O)cc3)o2)cc(OC)c1OC` as the molecule, how does the pIC50 [7] read?
Its pIC50 is 3.90.

And the pIC50 [17]?
Its pIC50 is 3.87.

And the pIC50 (Raji [18])?
Its pIC50 is 4.00.

With `COc1cc(C(=O)N/N=C/c2cc(-c3cccc(C(=O)O)c3)co2)cc(OC)c1OC` as the molecule, how does the pIC50 [7] read?
The pIC50 was 4.49.

What about the pIC50 [17] of the same molecule?
The pIC50 was 4.28.

And the pIC50 (Raji [18])?
Its pIC50 is 4.32.

With `N#CCC(=O)N/N=C/c1ccc(-c2cccc(C(=O)O)c2)o1` as the molecule, how does the pIC50 [7] read?
Its pIC50 is 4.32.

What about the pIC50 [17] of the same molecule?
The pIC50 was 3.94.

What about the pIC50 (Raji [18]) of the same molecule?
The pIC50 was 4.19.

With `O=C(O)c1cccc(-c2ccc(/C=N/NC(=O)c3cccnc3)o2)c1` as the molecule, how does the pIC50 [7] read?
The pIC50 was 4.37.

And the pIC50 [17]?
The pIC50 was < 3.70.

What about the pIC50 (Raji [18]) of the same molecule?
The pIC50 was < 3.70.

With `COC(=O)c1cccc(-c2ccc(/C=N/NC(=O)c3cccnc3)o2)c1` as the molecule, how does the pIC50 [7] read?
Its pIC50 is < 3.70.

With `COc1cc(C(=O)N/N=C/c2c[nH]c(-c3cccc(C(=O)O)c3)c2)cc(OC)c1OC` as the molecule, how does the pIC50 [17] read?
Its pIC50 is < 3.70.

And the pIC50 (Raji [18])?
The pIC50 was 4.10.

With `N#CCC(=O)N/N=C/c1cccc(-c2ccc(C(=O)O)cc2)n1` as the molecule, how does the pIC50 [7] read?
Its pIC50 is < 3.70.
